Test results as given in BindingDB's records for doi:10.1016/j.bmcl.2009.05.073 (Cytrx, 2009).

Target: T1, Heat shock factor protein 1 (Homo sapiens, UniProt Q00613)
T1 sequence (Q00613 whole entry): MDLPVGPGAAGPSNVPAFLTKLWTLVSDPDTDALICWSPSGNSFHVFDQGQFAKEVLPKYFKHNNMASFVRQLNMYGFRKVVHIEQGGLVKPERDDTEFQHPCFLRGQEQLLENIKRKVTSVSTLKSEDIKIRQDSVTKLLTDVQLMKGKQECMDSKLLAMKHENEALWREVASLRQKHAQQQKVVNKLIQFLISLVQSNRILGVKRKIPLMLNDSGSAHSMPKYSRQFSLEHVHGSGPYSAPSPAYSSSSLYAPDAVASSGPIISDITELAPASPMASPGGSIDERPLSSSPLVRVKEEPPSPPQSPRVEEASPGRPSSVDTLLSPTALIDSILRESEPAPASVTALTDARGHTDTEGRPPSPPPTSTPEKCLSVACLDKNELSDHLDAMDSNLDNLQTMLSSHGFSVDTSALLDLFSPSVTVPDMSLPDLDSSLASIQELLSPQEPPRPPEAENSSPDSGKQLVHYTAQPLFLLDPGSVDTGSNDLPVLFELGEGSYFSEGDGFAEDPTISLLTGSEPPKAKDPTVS
Experiment: Amplification of HSF1 transcriptional activity in human HeLa cells assessed as granule formation pretreated for 3 hrs by immunocytochemical staining
Method in brief: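 HeLa cells pretreated with compound 1 h, then mild heat shock 41 °C for 2 h, no recovery; control arm pretreated 3 h at 37 °C without heat shock. Compound diluted 200-fold, 0.3 to 80 µM range.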

Row | SMILES | EC50
1 | C=c1c(O)c(O)cc2c1=CC=C1[C@@]2(C)CC[C@@]2(C)[C@@H]3C[C@](C)(C(=O)O)CC[C@]3(C)CC[C@]12C | 2.6 µM

Target: not listed separately
Experiment: Amplification of HSF1 transcriptional activity in human heat shock-induced HeLa cells assessed as granule formation treated 1 hr before heat shock challenge measured after 2 hrs without recovery time by immunocytochemical staining

Row | EC50 | SMILES
2 | 7.7 µM | CCCCn1nc(-c2ncc[nH]2)nc2c(=O)n(C)c(=O)nc1-2 [1-butyl-3-(1H-imidazol-2-yl)-6-methylpyrimido[5,4-e][1,2,4]triazine-5,7(1H,6H)-dione]
3 | 10 µM | CCCCn1nc(-c2ccc(C)o2)[n+]([O-])c2c(=O)n(C)c(=O)nc1-2 [1-butyl-6-methyl-3-(5-methylfuran-2-yl)-5,7-dioxo-1,5,6,7-tetrahydropyrimido[5,4-e][1,2,4]triazine 4-oxide]
4 | 9.9 µM | CCCCn1nc(-c2ccc(C)o2)nc2c(=O)n(C)c(=O)nc1-2 [1-butyl-6-methyl-3-(5-methylfuran-2-yl)pyrimido[5,4-e][1,2,4]triazine-5,7(1H,6H)-dione]
5 | 8.6 µM | CCCCn1nc(-c2ccc(C)s2)[n+]([O-])c2c(=O)n(C)c(=O)nc1-2 [1-butyl-6-methyl-3-(5-methylthiophen-2-yl)-5,7-dioxo-1,5,6,7-tetrahydropyrimido[5,4-e][1,2,4]triazine 4-oxide]
6 | 16.8 µM | CCCCn1nc(-c2ccc(C)s2)nc2c(=O)n(C)c(=O)nc1-2 [1-butyl-6-methyl-3-(5-methylthiophen-2-yl)pyrimido[5,4-e][1,2,4]triazine-5,7(1H,6H)-dione]
7 | 2.5 µM | CCCCn1nc(-c2ccc3ccccc3n2)nc2c(=O)n(C)c(=O)nc1-2 [1-butyl-6-methyl-3-(quinolin-2-yl)pyrimido[5,4-e][1,2,4]triazine-5,7(1H,6H)-dione]
8 | 2.1 µM | CCCCn1nc(-c2nccs2)nc2c(=O)n(C)c(=O)nc1-2 [1-butyl-6-methyl-3-(thiazol-2-yl)pyrimido[5,4-e][1,2,4]triazine-5,7(1H,6H)-dione]
9 | 14.8 µM | CCCCn1nc(-c2ccccc2)nc2c(=O)n(C)c(=O)nc1-2 [1-butyl-6-methyl-3-phenylpyrimido[5,4-e][1,2,4]triazine-5,7(1H,6H)-dione]
10 | 39.8 µM | CCn1nc(-c2ncc[nH]2)nc2c(=O)n(C)c(=O)nc1-2 [1-ethyl-3-(1H-imidazol-2-yl)-6-methylpyrimido[5,4-e][1,2,4]triazine-5,7(1H,6H)-dione]
11 | 10.1 µM | CCn1nc(-c2ccco2)nc2c(=O)n(C)c(=O)nc1-2 [1-ethyl-3-(furan-2-yl)-6-methylpyrimido[5,4-e][1,2,4]triazine-5,7(1H,6H)-dione]
12 | 35 µM | CCn1nc(-c2ccc[nH]2)nc2c(=O)n(C)c(=O)nc1-2 [1-ethyl-6-methyl-3-(1H-pyrrol-2-yl)pyrimido[5,4-e][1,2,4]triazine-5,7(1H,6H)-dione]
13 | 20.6 µM | CCn1nc(-c2ccc(C)o2)[n+]([O-])c2c(=O)n(C)c(=O)nc1-2 [1-ethyl-6-methyl-3-(5-methylfuran-2-yl)-5,7-dioxo-1,5,6,7-tetrahydropyrimido[5,4-e][1,2,4]triazine 4-oxide]
14 | 46.3 µM | CCn1nc(-c2ccc(C)o2)nc2c(=O)n(C)c(=O)nc1-2 [1-ethyl-6-methyl-3-(5-methylfuran-2-yl)pyrimido[5,4-e][1,2,4]triazine-5,7(1H,6H)-dione]
15 | 11.6 µM | CCn1nc(-c2ccc(C)s2)[n+]([O-])c2c(=O)n(C)c(=O)nc1-2 [1-ethyl-6-methyl-3-(5-methylthiophen-2-yl)-5,7-dioxo-1,5,6,7-tetrahydropyrimido[5,4-e][1,2,4]triazine 4-oxide]
16 | 17.3 µM | CCn1nc(-c2ccc(C)s2)nc2c(=O)n(C)c(=O)nc1-2 [1-ethyl-6-methyl-3-(5-methylthiophen-2-yl)pyrimido[5,4-e][1,2,4]triazine-5,7(1H,6H)-dione]
17 | 24.7 µM | CCn1nc(-c2ccc[nH]2)[n+]([O-])c2c(=O)n(C)c(=O)nc1-2 [1-ethyl-6-methyl-5,7-dioxo-3-(1H-pyrrol-2-yl)-1,5,6,7-tetrahydropyrimido[5,4-e][1,2,4]triazine 4-oxide]
18 | 40.8 µM | CCCCn1nc(-c2nc3ccccc3[nH]2)nc2c(=O)n(C)c(=O)nc1-2 [3-(1H-benzo[d]imidazol-2-yl)-1-butyl-6-methylpyrimido[5,4-e][1,2,4]triazine-5,7(1H,6H)-dione]
19 | 14 µM | Cn1c(=O)nc2n(Cc3ccc(F)cc3)nc(-c3nc4ccccc4s3)nc-2c1=O [3-(benzo[d]thiazol-2-yl)-1-(4-fluorobenzyl)-6-methylpyrimido[5,4-e][1,2,4]triazine-5,7(1H,6H)-dione]
20 | 4.1 µM | Cn1c(=O)nc2n(Cc3ccccc3)nc(-c3nc4ccccc4s3)nc-2c1=O [3-(benzo[d]thiazol-2-yl)-1-benzyl-6-methylpyrimido[5,4-e][1,2,4]triazine-5,7(1H,6H)-dione]
21 | 1.3 µM | CC(C)Cn1nc(-c2nc3ccccc3s2)nc2c(=O)n(C)c(=O)nc1-2 [3-(benzo[d]thiazol-2-yl)-1-isobutyl-6-methylpyrimido[5,4-e][1,2,4]triazine-5,7(1H,6H)-dione]
22 | 2.5 µM | CC(C)CCn1nc(-c2nc3ccccc3s2)nc2c(=O)n(C)c(=O)nc1-2 [3-(benzo[d]thiazol-2-yl)-1-isopentyl-6-methylpyrimido[5,4-e][1,2,4]triazine-5,7(1H,6H)-dione]

Row | SMILES | EC50
23 | CCn1nc(-c2cccs2)nc2c(=O)n(C)c(=O)nc1-2 [1-ethyl-6-methyl-3-thiophen-2-yl-pyrimido[5,4-e][1,2,4]triazine-5,7-dione] | 5.1 µM

Target: T1, Heat shock factor protein 1
Experiment: Amplification of HSF1 transcriptional activity in human heat shock-induced HeLa cells assessed as granule formation treated 1 hr before heat shock challenge measured after 2 hrs without recovery time by immunocytochemical staining
Method in brief: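 HeLa cells given compound 1 h before mild heat shock at 41 °C for 2 h, no recovery; compound diluted 200-fold, 0.3 to 80 µM. Unstressed control plates kept at 37 °C for 3 h. HSF1 immunocytochemical staining, imaged at 10×.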

Row | SMILES | EC50
24 | C=c1c(O)c(O)cc2c1=CC=C1[C@@]2(C)CC[C@@]2(C)[C@@H]3C[C@](C)(C(=O)O)CC[C@]3(C)CC[C@]12C | 1.1 µM
